# Experimental data reported in ChEMBL document CHEMBL2086235, “A novel thiazolidine compound induces caspase-9 dependent apoptosis in cancer cells” (Bioorg Med Chem, 2012).
# Activity calls are given as the source filed them. The rule behind the calls is not given here.
# What was measured:
# [1] = tested on: Huh-7; experiment: Growth inhibition of human HuH7 cells incubated for 48 hrs by Giemsa staining; assay type: functional, cell-based
# Procedure, shortened: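 Cells grown overnight, compound added from DMSO solution, then incubated 48 h more. Attached cells stained with Giemsa and photographed; qualitative read-out.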
# [2] = tested on: MCF7; experiment: Induction of cell death in human MCF7 cells at 2.5 to 40 uM incubated for 72 hrs by SRB assay; assay type: functional, cell-based
# Procedure, shortened: (§1)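 Cells seeded and grown 24 h at 37 °C, then treated 72 h in triplicate. Fixed with cold 10% TCA 1 h at 4 °C, stained with 0.4% SRB in 1% acetic acid 10 min, washed in 1% acetic acid. Dye solubilized in 10 mM Tris base; absorbance read at 515 nm. Normalized to DMSO control and Tz; three independent experiments.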
# [3] = tested on: Huh-7; experiment: Induction of cell death in human HuH7 cells at 2.5 to 40 uM incubated for 72 hrs by SRB assay; assay type: functional, cell-based; procedure, shortened: as §1
# [4] = tested on: HCT-116; experiment: Induction of cell death in human HCT116 cells at 2.5 to 40 uM incubated for 72 hrs by SRB assay; assay type: functional, cell-based; procedure, shortened: as §1
# [5] = tested on: HepG2; experiment: Increase in caspase-8 activation in human HepG2 cells at 10 uM incubated for 12 hrs in presence of 50 uM caspase-9 inhibitor z-LEHD-fmk by Caspase Glo assay; assay type: functional, cell-based
# Procedure, shortened: (§2)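 HepG2 pre-incubated 24 h at 37 °C with 50 μM of the named caspase inhibitor peptide or DMSO. Medium then replaced with fresh medium holding the same inhibitor plus compound. Caspase activity read by Caspase-Glo luminescence after 12 h. Values normalized to inhibitor-only wells without compound. Two independent experiments in duplicate; t-test.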
# [6] = tested on: CAMA-1; experiment: Induction of cell death in human CAMA1 cells at 0.02 uM incubated for 72 hrs by real-time cell analysis; assay type: functional, cell-based
# Procedure, shortened: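 Cells (1000-5000/well) on impedance plates monitored by real-time cell analysis. Treated about 24 h after seeding, in log phase, and followed 72 h against DMSO controls. Inhibition (%) = (1 − CI treated/CI DMSO) × 100. At least three repeats.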
# [7] = tested on: Huh-7 (Homo sapiens); experiment: Induction of cell death in human Huh7 cells at 5 uM incubated for 72 hrs by real-time cell analysis
# [8] = tested on: BT-20; experiment: Cytotoxicity against human BT20 cells incubated for 72 hrs by SRB assay; assay type: functional, cell-based; details: BT-20, 72 h
# Procedure, shortened: (§3)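 Cells grown in DMEM with 10% FCS, 2 mM L-glutamine, NEAA and antibiotics at 37 °C, 5% CO2, then seeded at 1000–5000 cells/well and grown 24 h. Compounds were added from DMSO for 72 h, following NCI guidelines. Cells were fixed in cold 10% TCA for 1 h at 4 °C and stained with 0.4% SRB in 1% acetic acid for 10 min. Bound dye was dissolved in 10 mM Tris and absorbance read at 515 nm.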
# [9] = tested on: HepG2; experiment: Induction of apoptosis in human HepG2 cells assessed as cytochrome c release at 10 uM incubated for 48 hrs by immunostaining; assay type: functional, cell-based
# Procedure, shortened: (§4)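 After 48 h exposure, coverslip-grown cells fixed in 4% paraformaldehyde, permeabilized in ice-cold acetone, blocked in 3% BSA 1 h at 37 °C. Anti-cytochrome c monoclonal applied overnight at 4 °C, then FITC anti-mouse secondary 1 h at room temperature. Diffuse cytoplasmic staining scored by fluorescence microscopy.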
# [10] = Cell cycle arrest in human Mahlavu cells assessed as subG1/G1 phase accumulation at 5 uM incubated for 12 hrs to 24 hrs by propidium iodide staining based flow cytometry; assay type: functional
# Procedure, shortened: (§5)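 Cells seeded 100,000-200,000 per dish, grown 24 h, then held a further day in starvation medium (1% FBS, 1% P/S, 1% NEAA in DMEM). Treated with compound or DMSO, harvested by trypsinization, fixed in ice-cold 70% ethanol at 4 °C. Stained 40 min at 37 °C in the dark with propidium iodide, RNase A and Triton X-100 in PBS. G1 = 2N, G2 = 4N; >4N cells gated out.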
# [11] = tested on: Huh-7; experiment: Induction of apoptosis in human HuH7 cells assessed as cytochrome c release at 10 uM incubated for 48 hrs by immunostaining; assay type: functional, cell-based; procedure, shortened: as §4
# [12] = tested on: CAMA-1; experiment: Cytotoxicity against human CAMA1 cells incubated for 72 hrs by SRB assay; assay type: functional, cell-based; details: CAMA-1, 72 h; procedure, shortened: as §3
# [13] = tested on: Huh-7; experiment: Cytotoxicity against human HuH7 cells incubated for 72 hrs by SRB assay; assay type: functional, cell-based; details: Huh-7, 72 h; procedure, shortened: as §3
# [14] = tested on: HepG2; experiment: Increase in caspase-9 activation in human HepG2 cells at 10 uM incubated for 12 hrs by Caspase Glo assay; assay type: functional, cell-based
# Procedure, shortened: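 HepG2 pre-incubated 24 h at 37 °C with DMSO, then moved to fresh medium with compound. Caspase-9 activity read by Caspase-Glo after 12 h and normalized to untreated controls. Two independent experiments in duplicate.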
# [15] = tested on: MFE-296; experiment: Cytotoxicity against human MFE296 cells incubated for 72 hrs by SRB assay; assay type: functional, cell-based; details: MFE-296, 72 h; procedure, shortened: as §3
# [16] = tested on: Huh-7 (Homo sapiens); experiment: Induction of cell death in human Huh7 cells at 10 uM incubated for 72 hrs by real-time cell analysis
# [17] = tested on: MCF7; experiment: Cytotoxicity against human MCF7 cells incubated for 72 hrs by SRB assay; assay type: functional, cell-based; details: MCF7, 72 h; procedure, shortened: as §3
# [18] = tested on: HepG2; experiment: Increase in caspase-9 activation in human HepG2 cells at 10 uM incubated for 12 hrs in presence of caspase-8 inhibitor z-IETD-fmk by Caspase Glo assay; assay type: functional, cell-based; procedure, shortened: as §2
# [19] = tested on: FOCUS; experiment: Induction of apoptosis in human FOCUS cells assessed as cytochrome c release at 10 uM incubated for 48 hrs by immunostaining; assay type: functional, cell-based; procedure, shortened: as §4
# [20] = tested on: FOCUS; experiment: Induction of apoptosis in human FOCUS cells assessed as DNA fragmentation at 10 uM incubated for 48 hrs by TUNEL assay; assay type: functional, cell-based
# Procedure, shortened: (§6)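 Cells grown overnight on coverslips, then exposed 48 h. Fixed in cold methanol; TUNEL done with an in situ cell death detection kit. Nuclei counterstained with Hoechst 33258 (3 μg/mL, 5 min, dark) and viewed by fluorescence microscopy.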
# [21] = tested on: Huh-7; experiment: Induction of caspase-3 cleavage in human HuH7 cells at 2.5 to 5 uM incubated for 6 to 24 hrs by Western blot; assay type: functional, cell-based
# Procedure, shortened: (§7)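 Huh7 treated with compound or DMSO for 6, 12 or 24 h. Lysates quantified by Bradford and heat-denatured. Blotted onto nitrocellulose and probed with antibodies to cleaved caspase-9, cleaved caspase-3 and caspase-8 (1:500, overnight at 4 °C). Bands quantified by densitometry and normalized to actin.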
# [22] = tested on: T47D; experiment: Cytotoxicity against human T47D cells incubated for 72 hrs by SRB assay; assay type: functional, cell-based; procedure, shortened: as §3
# [23] = tested on: HepG2; experiment: Cytotoxicity against human HepG2 cells incubated for 72 hrs by SRB assay; assay type: functional, cell-based; details: HepG2, 72 h; procedure, shortened: as §3
# [24] = tested on: HepG2; experiment: Increase in caspase-9 activation in human HepG2 cells at 10 uM incubated for 12 hrs in presence of caspase-3 inhibitor z-DEVD-fmk by Caspase Glo assay; assay type: functional, cell-based; procedure, shortened: as §2
# [25] = tested on: Huh-7; experiment: Induction of apoptosis in human HuH7 cells assessed as DNA fragmentation at 10 uM incubated for 48 hrs by TUNEL assay; assay type: functional, cell-based; procedure, shortened: as §6
# [26] = Cytotoxicity against human MV cells incubated for 72 hrs by SRB assay; assay type: functional, cell-based; procedure, shortened: as §3
# [27] = tested on: HCT-116; experiment: Cytotoxicity against human HCT116 cells incubated for 72 hrs by SRB assay; assay type: functional, cell-based; details: HCT-116, 72 h; procedure, shortened: as §3
# [28] = Cytotoxicity against human FOCUS cells incubated for 72 hrs by SRB assay; assay type: functional, cell-based; procedure, shortened: as §3
# [29] = tested on: HepG2; experiment: Induction of apoptosis in human HepG2 cells assessed as DNA fragmentation at 10 uM incubated for 48 hrs by TUNEL assay; assay type: functional, cell-based; procedure, shortened: as §6
# [30] = tested on: Huh-7; experiment: Induction of caspase-8 cleavage in human HuH7 cells at 2.5 to 5 uM incubated for 6 to 24 hrs by Western blot; assay type: functional, cell-based; procedure, shortened: as §7
# [31] = tested on: HepG2; experiment: Increase in caspase-8 activation in human HepG2 cells at 10 uM incubated for 12 hrs in presence of 50 uM caspase-3 inhibitor z-DEVD-fmk by Caspase Glo assay; assay type: functional, cell-based; procedure, shortened: as §2
# [32] = tested on: Huh-7; experiment: Cell cycle arrest in human HuH7 cells assessed as subG1/G1 phase accumulation at 5 uM incubated for 12 hrs to 24 hrs by propidium iodide staining based flow cytometry; assay type: functional; procedure, shortened: as §5
# [33] = tested on: Huh-7; experiment: Induction of caspase-9 cleavage in human HuH7 cells at 2.5 to 5 uM incubated for 6 to 24 hrs by Western blot; assay type: functional, cell-based; procedure, shortened: as §7
structure (smiles),measurement,setting,value
CCOC(=O)[C@@H]1CSC(c2ccccc2)N1C(=O)c1cn(CCCNC(=O)C(F)(F)F)nn1 (stereo not given in full),growth inhibition (GI),[1],inactive
CCOC(=O)[C@@H]1CSC(c2ccccc2)N1C(=O)c1cn(CCc2ccc(F)cc2)nn1 (stereo not given in full),growth inhibition (GI),[1],inactive
CCOC(=O)[C@@H]1CSC(c2ccccc2)N1C(=O)c1cn(CCc2ccccc2)nn1 (stereo not given in full),growth inhibition (GI),[1],inactive
CCOC(=O)[C@@H]1CSC(c2ccccc2)N1C(=O)c1cn(CCc2ccsc2)nn1 (stereo not given in full),Activity,[2],inactive
same,Activity,[3],inactive
same,growth inhibition (GI),[1],inactive
same,Activity,[4],inactive
CCOC(=O)[C@@H]1CSC(c2ccccc2)N1C(=O)c1cn(Cc2ccccc2)nn1 (stereo not given in full),growth inhibition (GI),[1],inactive
COC(=O)CN(C[C@@H]1CSC(c2ccccc2)N1C(=O)c1ccccc1)C(=O)C(C)(C)C (stereo not given in full),growth inhibition (GI),[1],inactive
COC(=O)CN(C[C@@H]1CSC(c2ccccc2)N1C(=O)c1ccccc1)C(=O)c1c(F)c(F)c(F)c(F)c1F (stereo not given in full),growth inhibition (GI),[1],inactive
Cc1cn(CC(=O)N2C(c3ccccc3)SC[C@H]2C(=O)NC(C)(C)C)c(=O)[nH]c1=O (stereo not given in full),Activity,[2],inactive
same,Activity,[3],inactive
same,growth inhibition (GI),[1],inactive
same,Activity,[4],inactive
Cc1cn(CC(=O)N2C(c3ccccc3)SC[C@H]2C(=O)NC(C)C)c(=O)[nH]c1=O (stereo not given in full),growth inhibition (GI),[1],inactive
Cc1cn(CC(=O)N2C(c3ccccc3)SC[C@H]2C(=O)NCCc2ccccc2)c(=O)[nH]c1=O (stereo not given in full),growth inhibition (GI),[1],inactive
Cc1cn(CC(=O)N2C(c3ccccc3)SC[C@H]2C(=O)NCc2ccccc2)c(=O)[nH]c1=O (stereo not given in full),growth inhibition (GI),[1],inactive
O=C(O)CN(C[C@@H]1CSC(c2ccccc2)N1C(=O)c1ccccc1)C(=O)c1c(F)c(F)c(F)c(F)c1F (stereo not given in full),growth inhibition (GI),[1],inactive
O=C(c1c(F)c(F)c(F)c(F)c1F)N(CCc1ccsc1)C[C@@H]1CSC(c2ccccc2)N1C(=O)c1ccccc1 (stereo not given in full),growth inhibition (GI),[1],inactive
C#CC(=O)N1C(c2ccccc2)SC[C@H]1C(=O)OCC (mixture of isomers),Activity,[5],inactive
same,Activity,[6],inactive
same,Activity,[7],100%
same,IC50,[8],1.6 µM
same,Activity,[9],Active
same,Activity,[2],Active
same,Activity,[3],Active
same,Activity,[10],Active
same,Activity,[11],Active
same,IC50,[12],0.01 µM
same,IC50,[13],5.3 µM
same,Activity,[14],Active
same,IC50,[15],0.5 µM
same,Activity,[16],100%
same,growth inhibition (GI),[1],Active
same,IC50,[17],4.7 µM
same,Activity,[18],inactive
same,Activity,[4],Active
same,Activity,[19],Active
same,Activity,[20],Active
same,Activity,[21],Active
same,IC50,[22],7.62 µM
same,IC50,[23],10 µM
same,Activity,[24],inactive
same,Activity,[25],Active
same,IC50,[26],0.41 µM
same,IC50,[27],9.23 µM
same,IC50,[28],5.47 µM
same,Activity,[29],Active
same,Activity,[30],inactive
same,Activity,[31],inactive
same,Activity,[32],Active
same,Activity,[33],Active
CC[C@@]1(O)C(=O)OCc2c1cc1n(c2=O)Cc2cc3ccccc3nc2-1 [CAMPTOTHECIN],IC50,[8],0.07 µM
same,IC50,[12],0.07 µM
same,IC50,[13],0.15 µM
same,IC50,[15],< 1 µM
same,IC50,[17],< 1 µM
same,IC50,[22],< 1 µM
same,IC50,[23],0.01 µM
same,IC50,[26],< 1 µM
same,IC50,[27],< 1 µM
same,IC50,[28],< 1 µM
O=c1[nH]cc(F)c(=O)[nH]1 [FLUOROURACIL],IC50,[8],47.3 µM
same,IC50,[12],1.28 µM
same,IC50,[15],30.7 µM
same,IC50,[22],8.91 µM
same,IC50,[23],5.7 µM
same,IC50,[26],9.97 µM
same,IC50,[27],18.7 µM
same,IC50,[28],7.69 µM
